Laboratory results from ChEMBL document CHEMBL4118256, “Second Generation of Mannich Base-Type Derivatives with in Vivo Activity against Trypanosoma cruzi” (J Med Chem, 2018).

Tested on: Trypanosoma cruzi
Assay: Trypanocidal activity against Trypanosoma cruzi MHOM/Pe/2011/Arequipa DTU 5 epimastigotes after 48 hrs by resazurin dye based assay
Type: functional, organism-based
Conditions: MHOM/Pe/2011/Arequipa DTU 5, 48 h
Outline: (§1)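 Exponential-phase epimastigotes were seeded at 5×10^5 mL^-1 with compounds at 100–0.2 µM (DMSO 0.01% v/v) at 28 °C. After 48 h, resazurin was added for another 24 h. SDS was then added and absorbance read at 570 and 600 nm.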

Compound | IC50
O=C(CCN1CCN(c2ccc(Cl)cc2)CC1)c1ccc(Cl)c(F)c1 | 42 µM
O=C(CCN1CCN(c2ccc(C(F)(F)F)cc2)CC1)c1ccc(OC(F)(F)F)cc1 | 51.2 µM
O=C(CCN1CCN(c2ccc(C(F)(F)F)cc2)CC1)c1ccc(C(F)(F)F)cc1 | 24.3 µM
O=C(CCN1CCN(c2ccccc2F)CC1)c1ccc(F)cc1 | 37.9 µM
COc1ccc(N2CCN(CCC(=O)c3ccc(F)cc3)CC2)cc1 | 24.5 µM
O=C(CCN1CCN(c2ccc(F)cc2)CC1)c1ccc(F)c(Cl)c1 | 25.3 µM
O=C(CCN1CCN(c2ccc(C(F)(F)F)cc2)CC1)c1ccc(F)c(F)c1 | 33.4 µM
Cc1ccc(C(=O)CCN2CCN(c3ccc(Cl)cc3)CC2)cc1 | 31.7 µM
O=C(CCN1CCN(c2ccc(Cl)cc2)CC1)c1ccc(Br)cc1 | 42.5 µM

Tested on: Trypanosoma cruzi
Assay: Trypanocidal activity against Trypanosoma cruzi IRHOD/CO/2008/SN3 DTU 1 epimastigotes after 48 hrs by resazurin dye based assay
Type: functional, organism-based
Conditions: IRHOD/CO/2008/SN3 DTU 1, 48 h
Outline: as §1

Compound | IC50
O=C(CCN1CCN(c2ccc(Cl)cc2)CC1)c1ccc(Cl)c(F)c1 | 51.6 µM
O=C(CCN1CCN(c2ccc(C(F)(F)F)cc2)CC1)c1ccc(OC(F)(F)F)cc1 | 38.4 µM
O=C(CCN1CCN(c2ccc(C(F)(F)F)cc2)CC1)c1ccc(C(F)(F)F)cc1 | 34.7 µM
O=C(CCN1CCN(c2ccccc2F)CC1)c1ccc(F)cc1 | 52.6 µM
COc1ccc(N2CCN(CCC(=O)c3ccc(F)cc3)CC2)cc1 | 22.2 µM
O=C(CCN1CCN(c2ccc(F)cc2)CC1)c1ccc(F)c(Cl)c1 | 41.6 µM
O=C(CCN1CCN(c2ccc(C(F)(F)F)cc2)CC1)c1ccc(F)c(F)c1 | 28.8 µM
Cc1ccc(C(=O)CCN2CCN(c3ccc(Cl)cc3)CC2)cc1 | 26 µM
O=C(CCN1CCN(c2ccc(Cl)cc2)CC1)c1ccc(Br)cc1 | 26.4 µM

Tested on: Trypanosoma cruzi
Assay: Trypanocidal activity against Trypanosoma cruzi TINF/CH/1956/Tulahuen DTU 6 epimastigotes after 48 hrs by resazurin dye based assay
Type: functional, organism-based
Conditions: TINF/CH/1956/Tulahuen DTU 6, 48 h
Outline: as §1

Compound | IC50
O=C(CCN1CCN(c2ccc(Cl)cc2)CC1)c1ccc(Cl)c(F)c1 | 55.5 µM
O=C(CCN1CCN(c2ccc(C(F)(F)F)cc2)CC1)c1ccc(OC(F)(F)F)cc1 | 86.3 µM
O=C(CCN1CCN(c2ccc(C(F)(F)F)cc2)CC1)c1ccc(C(F)(F)F)cc1 | 43 µM
O=C(CCN1CCN(c2ccccc2F)CC1)c1ccc(F)cc1 | 53.5 µM
COc1ccc(N2CCN(CCC(=O)c3ccc(F)cc3)CC2)cc1 | 38.9 µM
O=C(CCN1CCN(c2ccc(F)cc2)CC1)c1ccc(F)c(Cl)c1 | 37.1 µM
O=C(CCN1CCN(c2ccc(C(F)(F)F)cc2)CC1)c1ccc(F)c(F)c1 | 54.1 µM
Cc1ccc(C(=O)CCN2CCN(c3ccc(Cl)cc3)CC2)cc1 | 29.5 µM
O=C(CCN1CCN(c2ccc(Cl)cc2)CC1)c1ccc(Br)cc1 | 20.9 µM

Tested on: Vero
Assay: Cytotoxicity against African green monkey Vero cells assessed as reduction in cell viability after 72 hrs by resazurin dye based assay
Conditions: Chlorocebus sabaeus
Outline: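 Vero monkey kidney cells grown at 37 °C, 5 % CO2, in RPMI with 10 % heat-inactivated FBS. Seeded at 1.25 × 10^4 mL-1 with compound at 1000 to 1 µM (DMSO 0.01 % v/v). After 48 h, resazurin added for a further 24 h, then SDS. Absorbance read at 570/600 nm. IC50 from triplicates in four separate determinations.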

Compound | IC50
O=C(CCN1CCN(c2ccc(Cl)cc2)CC1)c1ccc(Cl)c(F)c1 | 175 µM
O=C(CCN1CCN(c2ccc(C(F)(F)F)cc2)CC1)c1ccc(OC(F)(F)F)cc1 | 64.9 µM
O=C(CCN1CCN(c2ccc(C(F)(F)F)cc2)CC1)c1ccc(C(F)(F)F)cc1 | 49.2 µM
O=C(CCN1CCN(c2ccccc2F)CC1)c1ccc(F)cc1 | 49.5 µM
COc1ccc(N2CCN(CCC(=O)c3ccc(F)cc3)CC2)cc1 | 31.9 µM
O=C(CCN1CCN(c2ccc(F)cc2)CC1)c1ccc(F)c(Cl)c1 | 185 µM
O=C(CCN1CCN(c2ccc(C(F)(F)F)cc2)CC1)c1ccc(F)c(F)c1 | 14 µM
Cc1ccc(C(=O)CCN2CCN(c3ccc(Cl)cc3)CC2)cc1 | 184 µM
O=C(CCN1CCN(c2ccc(Cl)cc2)CC1)c1ccc(Br)cc1 | 52.1 µM

Tested on: not listed separately
Assay: Selectivity index, ratio of IC50 for African green monkey Vero cells to IC50 for Trypanosoma cruzi MHOM/Pe/2011/Arequipa DTU 5 epimastigotes
Type: toxicity
Conditions: read-out: Ratio IC50
Outline: (§2)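 SI is Vero IC50 divided by the IC50 for the stated parasite form. For Vero cytotoxicity, cells were seeded at 1.25×10^4 mL^-1 with compounds at 1000–1 µM, incubated 48 h, then given resazurin for a further 24 h (72 h total), with absorbance read at 570/600 nm. Triplicate, four determinations.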

Compound | selectivity ratio
O=C(CCN1CCN(c2ccc(Cl)cc2)CC1)c1ccc(Cl)c(F)c1 | 4.2
O=C(CCN1CCN(c2ccc(C(F)(F)F)cc2)CC1)c1ccc(OC(F)(F)F)cc1 | 1.3
O=C(CCN1CCN(c2ccc(C(F)(F)F)cc2)CC1)c1ccc(C(F)(F)F)cc1 | 2
O=C(CCN1CCN(c2ccccc2F)CC1)c1ccc(F)cc1 | 1.3
COc1ccc(N2CCN(CCC(=O)c3ccc(F)cc3)CC2)cc1 | 1.3
O=C(CCN1CCN(c2ccc(F)cc2)CC1)c1ccc(F)c(Cl)c1 | 7.3
O=C(CCN1CCN(c2ccc(C(F)(F)F)cc2)CC1)c1ccc(F)c(F)c1 | 0.4
Cc1ccc(C(=O)CCN2CCN(c3ccc(Cl)cc3)CC2)cc1 | 5.8
O=C(CCN1CCN(c2ccc(Cl)cc2)CC1)c1ccc(Br)cc1 | 1.2

Tested on: not listed separately
Assay: Selectivity index, ratio of IC50 for African green monkey Vero cells to IC50 for Trypanosoma cruzi IRHOD/CO/2008/SN3 DTU 1 epimastigotes
Type: toxicity
Conditions: read-out: Ratio IC50
Outline: as §2

Compound | selectivity ratio
O=C(CCN1CCN(c2ccc(Cl)cc2)CC1)c1ccc(Cl)c(F)c1 | 3.4
O=C(CCN1CCN(c2ccc(C(F)(F)F)cc2)CC1)c1ccc(OC(F)(F)F)cc1 | 1.7
O=C(CCN1CCN(c2ccc(C(F)(F)F)cc2)CC1)c1ccc(C(F)(F)F)cc1 | 1.4
O=C(CCN1CCN(c2ccccc2F)CC1)c1ccc(F)cc1 | 0.9
COc1ccc(N2CCN(CCC(=O)c3ccc(F)cc3)CC2)cc1 | 1.4
O=C(CCN1CCN(c2ccc(F)cc2)CC1)c1ccc(F)c(Cl)c1 | 4.5
O=C(CCN1CCN(c2ccc(C(F)(F)F)cc2)CC1)c1ccc(F)c(F)c1 | 0.5
Cc1ccc(C(=O)CCN2CCN(c3ccc(Cl)cc3)CC2)cc1 | 7.1
O=C(CCN1CCN(c2ccc(Cl)cc2)CC1)c1ccc(Br)cc1 | 2

Tested on: not listed separately
Assay: Selectivity index, ratio of IC50 for African green monkey Vero cells to IC50 for Trypanosoma cruzi TINF/CH/1956/Tulahuen DTU 6 epimastigotes
Type: toxicity
Conditions: read-out: Ratio IC50
Outline: as §2

Compound | selectivity ratio
O=C(CCN1CCN(c2ccc(Cl)cc2)CC1)c1ccc(Cl)c(F)c1 | 3.2
O=C(CCN1CCN(c2ccc(C(F)(F)F)cc2)CC1)c1ccc(OC(F)(F)F)cc1 | 0.8
O=C(CCN1CCN(c2ccc(C(F)(F)F)cc2)CC1)c1ccc(C(F)(F)F)cc1 | 1.1
O=C(CCN1CCN(c2ccccc2F)CC1)c1ccc(F)cc1 | 0.9
COc1ccc(N2CCN(CCC(=O)c3ccc(F)cc3)CC2)cc1 | 0.8
O=C(CCN1CCN(c2ccc(F)cc2)CC1)c1ccc(F)c(Cl)c1 | 5
O=C(CCN1CCN(c2ccc(C(F)(F)F)cc2)CC1)c1ccc(F)c(F)c1 | 0.3
Cc1ccc(C(=O)CCN2CCN(c3ccc(Cl)cc3)CC2)cc1 | 6.2
O=C(CCN1CCN(c2ccc(Cl)cc2)CC1)c1ccc(Br)cc1 | 2.5
